Experimental data reported in ChEMBL document CHEMBL2331340, “Novel antitumor indolizino[6,7-b]indoles with multiple modes of action: DNA cross-linking and topoisomerase I and II inhibition” (J Med Chem, 2013).
Values belong to the molecule of their own block, whether it stands above or below them. The source made the active and inactive calls. The rule behind the calls is not given here.

Columns and labels:
Mus musculus [1] = assay: Toxicity in nude mouse xenografted with human A549 cells assessed as body weight loss at 60 mg/kg, iv tid administered 2 days measured for 20 days; assay type: organism-based; parameters: dose 60 mg/kg, route intravenous; settings: in vivo, 480 h
[2] = biological target: T1, DNA topoisomerase 1 (Homo sapiens) (UniProt P11387); assay: Inhibition of DNA topoisomerase 1 (unknown origin)-mediated relaxation of supercoiled pHOT DNA at 25 to 100 uM after 30 to 45 mins by agarose gel electrophoresis
T1 sequence (whole entry): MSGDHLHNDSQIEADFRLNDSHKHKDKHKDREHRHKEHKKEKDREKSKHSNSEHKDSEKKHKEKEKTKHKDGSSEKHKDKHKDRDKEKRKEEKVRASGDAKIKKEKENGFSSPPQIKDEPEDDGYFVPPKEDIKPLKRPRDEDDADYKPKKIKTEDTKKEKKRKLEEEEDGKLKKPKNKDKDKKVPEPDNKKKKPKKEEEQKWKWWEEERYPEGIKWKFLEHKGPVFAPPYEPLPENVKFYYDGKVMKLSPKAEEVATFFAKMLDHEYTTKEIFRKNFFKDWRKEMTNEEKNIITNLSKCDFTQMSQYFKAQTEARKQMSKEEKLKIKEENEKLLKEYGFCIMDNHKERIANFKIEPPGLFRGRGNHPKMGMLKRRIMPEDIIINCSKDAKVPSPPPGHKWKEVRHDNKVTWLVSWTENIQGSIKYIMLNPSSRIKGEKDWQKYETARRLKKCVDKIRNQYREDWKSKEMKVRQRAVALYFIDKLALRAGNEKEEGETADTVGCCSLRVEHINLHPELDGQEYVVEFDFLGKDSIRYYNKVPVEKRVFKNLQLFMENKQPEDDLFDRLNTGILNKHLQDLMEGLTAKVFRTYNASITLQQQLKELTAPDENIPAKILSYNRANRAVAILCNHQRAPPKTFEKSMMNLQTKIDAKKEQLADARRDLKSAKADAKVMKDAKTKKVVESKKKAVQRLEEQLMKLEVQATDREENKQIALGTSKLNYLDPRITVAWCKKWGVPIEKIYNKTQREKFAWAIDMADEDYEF
How it was run: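 Supercoiled pHOT DNA (200 ng) and compound in 10 mM Tris-HCl pH 7.9 with 1 mM EDTA at 37 °C. Reaction started with 1 unit topo I, run 30−45 min, stopped with 10% SDS. Products separated on 1% agarose at 50 V for 90 min and stained with ethidium bromide.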

HT-29 [3] = assay: Antitumor activity against human HT-29 cells xenografted in nude mouse assessed as tumor growth inhibition at 60 mg/kg, iv tid administered 2 days measured on day 20; assay type: functional, organism-based; parameters: dose 60 mg/kg
A549 [4] = assay: Antitumor activity against human A549 cells xenografted in nude mouse assessed as tumor growth inhibition at 60 mg/kg, iv tid administered 2 days measured on day 20 relative to vehicle-treated control; assay type: functional; settings: read-out: TGI
HT-29 [5] = assay: Antitumor activity against human HT-29 cells xenografted in nude mouse assessed as tumor growth inhibition at 60 mg/kg, iv tid administered 2 days measured on day 22; assay type: functional, organism-based; parameters: dose 60 mg/kg
Mus musculus [6] = assay: Toxicity in nude mouse xenografted with human HT-29 cells assessed as body weight loss at 60 mg/kg, iv tid administered 2 days measured for 20 days; assay type: organism-based; parameters: dose 60 mg/kg, route intravenous; settings: in vivo, 480 h
HCT-116 = assay: Cytotoxicity against human HCT116 cells after 72 hrs by Alamar blue assay; assay type: functional, cell-based; settings: HCT-116, 72 h
How it was run: (§1)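 Cells exposed to compound for 72 h, then Alamar blue added with a further 10−12 h at 37 °C and a spectrophotometric read. IC50 from six or seven concentrations by median-effect analysis; mean ± STDEV, n = 3. CL141T is a line derived from a patient lung tumor passaged as a SCID mouse xenograft.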

[7] = Cytotoxicity against human H460 cells after 72 hrs by Alamar blue assay; assay type: functional, cell-based; settings: NCI-H460, 72 h; how it was run: as §1
[8] = Cytotoxicity against human OECM1 cells after 72 hrs by Alamar blue assay; assay type: functional, cell-based; settings: OECM1, 72 h; how it was run: as §1
[9] = Cell cycle arrest in human CL141T cells assessed as accumulation at S phase at 1 x IC50 to 2 x IC50 after 24 hrs by propidium iodide staining-based FACS flow cytometric analysis; assay type: functional
How it was run: (§2)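 CL141T cells treated at 0.5-, 1- and 2-fold IC50 for 24, 48 and 72 h. Cells fixed in ice-cold 70% EtOH, then stained with 4 μg/mL propidium iodide in PBS with 1% Triton X-100 and 0.1 mg/mL RNase A. Phase distribution from flow cytometry DNA histograms; sub-G1 fraction scored as well.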

NCI-H460 [10] = assay: Induction of apoptosis in human H460 cells assessed as increase in apoptotic cells at IC50 after 72 hrs by annexin V-FITC/propidium iodide staining-based FACS flow cytometric analysis (reference value: 9.29%); assay type: functional
KB = assay: Cytotoxicity against human KB cells after 72 hrs by Alamar blue assay
[11] = Cell cycle arrest in human CL141T cells assessed as accumulation at sub-G1 phase at 0.5 x IC50 to 2 x IC50 after 72 hrs by propidium iodide staining-based FACS flow cytometric analysis; assay type: functional; how it was run: as §2
A549 [12] = assay: Cytotoxicity against human A549 cells after 72 hrs by Alamar blue assay; assay type: functional, cell-based; settings: A549, 72 h; how it was run: as §1
MES-SA = assay: Resistance factor, ratio of IC50 for human MES-SA/Dx5 cells to IC50 for human MES-SA cells; assay type: functional
[13] = Cytotoxicity against human MES-SA/Dx5 cells after 72 hrs by Presto Blue assay; assay type: functional, cell-based; settings: MES-SA/Dx5, 72 h
How it was run: (§3)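 MES-SA and doxorubicin-resistant MES-SA/dx5 cells exposed for 72 h, then PrestoBlue added for 3 h at 37 °C, absorbance read at 570 and 600 nm. IC50 by median-effect analysis of six or seven concentrations; mean ± STDEV of three to six independent experiments.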

Escherichia coli = assay: Induction of Escherichia coli pEGFP-N1 DNA interstrand cross-linking at 1 to 10 uM after 2 hrs by alkaline agarose gel shift assay
How it was run: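 Plasmid pEGFP-N1 DNA (1500 ng) incubated with compound at 1, 5 and 10 μM in 3 mM NaCl/1 mM sodium phosphate pH 7.4/1 mM EDTA, 2 h at 37 °C. DNA then BamHI-linearized, EtOH-precipitated, denatured in 0.5 N NaOH/10 mM EDTA, run on 0.8% alkaline agarose at 4 °C (18 V, 22 h), stained with ethidium bromide.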

Mus musculus [14] = assay: Toxicity in nude mouse xenografted with human MX1 cells assessed as body weight loss at 25 mg/kg, iv qd administered 3 days measured for 20 days; assay type: organism-based; parameters: dose 25 mg/kg, route intravenous; settings: in vivo, 480 h
[15] = Resistance factor, ratio of IC50 for human KB-VIN10 cells to IC50 for human KB cells; assay type: functional
PC-3 = assay: Cytotoxicity against human PC3 cells after 72 hrs by Alamar blue assay; assay type: functional, cell-based; settings: PC-3, 72 h; how it was run: as §1
HT-29 [16] = assay: Cytotoxicity against human HT-29 cells after 72 hrs by Alamar blue assay; assay type: functional, cell-based; settings: HT-29, 72 h; how it was run: as §1
NCI-H460 [17] = assay: Induction of apoptosis in human H460 cells assessed as increase in cleaved caspase 3 expression at IC50 after 24 to 72 hrs by Western blotting analysis; assay type: functional, cell-based
How it was run: (§4)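 H460 cells treated at IC50 for 24 and 72 h. Lysate proteins separated by SDS-PAGE and blotted to nitrocellulose, blocked in 5% milk/PBST. Primary antibodies to caspase-3, caspase-7, PARP (full-length and cleaved) and β-actin applied for 1 h at room temperature or overnight at 4 °C; HRP secondary with ECL detection.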

[18] = Cell cycle arrest in human CL141T cells assessed as accumulation at G2/M phase at 2 x IC50 after 24 hrs by propidium iodide staining-based FACS flow cytometric analysis; assay type: functional; how it was run: as §2
NCI-H460 [19] = assay: Induction of apoptosis in human H460 cells assessed as increase in apoptotic cells at IC50 after 24 hrs by annexin V-FITC/propidium iodide staining-based FACS flow cytometric analysis (reference value: 4.1%); assay type: functional
[20] = Cytotoxicity against human KB-VIN10 cells after 72 hrs by Alamar blue assay; settings: KB-VIN10, 72 h
NCI-H460 [21] = assay: Induction of apoptosis in human H460 cells assessed as increase in cleaved PARP expression at IC50 after 24 to 72 hrs by Western blotting analysis; assay type: functional, cell-based; how it was run: as §4
NCI-H460 [22] = assay: Induction of apoptosis in human H460 cells assessed as increase in cleaved caspase 7 expression at IC50 after 24 to 72 hrs by Western blotting analysis; assay type: functional, cell-based; how it was run: as §4
MX1 = assay: Antitumor activity against human MX1 cells xenografted in nude mouse assessed as tumor growth inhibition at 25 mg/kg, iv qd administered 3 days measured on day 20 relative to vehicle-treated control; assay type: functional; settings: read-out: TGI
[23] = Cytotoxicity against human MES-SA cells after 72 hrs by Presto Blue assay; assay type: functional, cell-based; how it was run: as §3
[24] = Cytotoxicity against human CL141T cells after 72 hrs by Alamar blue assay; assay type: functional, cell-based; how it was run: as §1
[25] = Cell cycle arrest in human CL141T cells assessed as accumulation at G2/M phase at 0.5 x IC50 to 1 x IC50 after 48 to 72 hrs by propidium iodide staining-based FACS flow cytometric analysis; assay type: functional; how it was run: as §2
[26] = Cell cycle arrest in human CL141T cells assessed as accumulation at S phase at 0.5 x IC50 after 24 hrs by propidium iodide staining-based FACS flow cytometric analysis; assay type: functional; how it was run: as §2
[27] = Cytotoxicity against human HEL299 cells; assay type: cell-based; settings: HEL 299
CCRF-CEM = assay: Cytotoxicity against human CCRF-CEM cells after 72 hrs by XTT assay; assay type: functional, cell-based
How it was run: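 CCRF-CEM T-ALL cells incubated with compound for 72 h. XTT with phenazine methosulfate then added for 6 h at 37 °C, absorbance read at 450 and 630 nm. IC50 from six or seven concentrations by median-effect analysis; mean ± STDEV, n = 3.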

[28] = Cell cycle arrest in human CL141T cells assessed as accumulation at G1 phase at 1 x IC50 to 2 x IC50 after 24 hrs by propidium iodide staining-based FACS flow cytometric analysis; assay type: functional; how it was run: as §2

- inhibition [2]: Active
Structure (SMILES): CCc1c2c(nc3ccc(OC(=O)N4CCC(N5CCCCC5)CC4)cc13)-c1cc3c(c(=O)n1C2)COC(=O)[C@]3(O)CC [IRINOTECAN]
- Activity (Mus musculus [1]): Toxic
- TGI (HT-29 [3]): Active
- inhibition in vivo at 60 mg/kg (A549 [4]): 50%
- TGI (HT-29 [5]): inactive
- Activity (Mus musculus [6]): Toxic

- Activity (Escherichia coli): Active
Structure (SMILES): CCn1c2c(c3ccccc31)Cc1c(CO)c(CO)c(C)n1C2
- IC50 (HCT-116): 1710 nM
- IC50 [7]: 730 nM
- IC50 [8]: 1170 nM
- Activity [9]: Active
- Activity (NCI-H460 [10]): 43.52%
- IC50 (KB): 1470 nM
- Activity [11]: Active
- IC50 (A549 [12]): 2970 nM
- Ratio IC50 (MES-SA): 0.6
- IC50 [13]: 240 nM
- Activity (Mus musculus [14]): Toxic
- Ratio IC50 [15]: 0.62
- IC50 (PC-3): 2660 nM
- IC50 (HT-29 [16]): 6150 nM
- Activity (NCI-H460 [17]): Active
- Activity [18]: inactive
- Activity (NCI-H460 [19]): 12.92%
- IC50 [20]: 900 nM
- Activity (NCI-H460 [21]): Active
- Activity (NCI-H460 [22]): Active
- inhibition in vivo at 25 mg/kg (MX1): > 99%
- IC50 [23]: 400 nM
- IC50 [24]: 790 nM
- Activity [25]: Active
- Activity [26]: Active
- IC50 [27]: 2240 nM
- IC50 (CCRF-CEM): 100 nM
- Activity [28]: Active
